Data taken from ChEMBL document CHEMBL1158527, “Identification of novel allosteric nonpeptidergic inhibitors of the human cytomegalovirus-encoded chemokine receptor US28” (Bioorg Med Chem, 2010).
pEC50, pIC50: −log10 of the molar value.

What was measured:
[1] = Displacement of [125I]CCL5 from HCMV US28 receptor; design: species or system Human betaherpesvirus 5
In short: (§1)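 Allosteric inhibition of chemokine binding to US28 was measured by ¹²⁵I-CCL5 radioligand binding. IC50 values (mean and interval) came from competition curves. Single-point data give percent inhibition of CCL5 binding at 10 µM compound. All runs were in triplicate and repeated at least three times.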

[2] = Activity at HCMV US28 receptor assessed as receptor-mediated inositol phosphate response; design: species or system Human betaherpesvirus 5
In short: (§2)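 Compounds were tested against ligand-independent (constitutive) US28-driven inositol phosphate production, measured as InsP accumulation. EC50 values (mean and interval) came from dose–response curves. Single-point data give percent inhibition of constitutive signaling at 10 µM compound. All runs were in triplicate and repeated at least three times.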

Human betaherpesvirus 5 [3] = assay: Activity at HCMV US28 receptor assessed as receptor-mediated inositol phosphate response at 10 uM; in short: as §2
Human betaherpesvirus 5 [4] = assay: Displacement of [125I]CCL5 from HCMV US28 receptor at 10 uM; in short: as §1

SMILES: CSc1ccc2c(c1)C(OCCN1CCC(O)(c3ccc(Cl)cc3)CC1)Cc1ccccc1S2 (stereo not drawn)
- pIC50 [1]: 4.91
- pEC50 [2]: 5.15

SMILES: OCCN1CCN(CCCN2Cc3ccccc3CCc3ccccc32)CC1
- pIC50 [1]: 5.80

SMILES: CN1CCN(C2=Nc3ccccc3Oc3ccc(Cl)cc32)CC1
- Activity (Human betaherpesvirus 5 [3]): 0%
- Activity (Human betaherpesvirus 5 [4]): 13%

SMILES: OCCCCN1CCN(/C(=C/c2cccc(Cl)c2)c2ccccc2)CC1
- Activity (Human betaherpesvirus 5 [3]): 0%
- Activity (Human betaherpesvirus 5 [4]): 13%

SMILES: NC1c2ccccc2CC1Cc1ccc(Cl)cc1Cl (stereo not drawn)
- pIC50 [1]: 5.02
- pEC50 [2]: 4.95

SMILES: OC1(c2ccc(Cl)cc2)CCN(CCOC(c2ccccc2)c2ccccc2)CC1
- pIC50 [1]: 5.68
- pEC50 [2]: 5.46

SMILES: CC(=O)Nc1ccc(CC2Cc3ccccc3C2N)cc1 (stereo not drawn)
- pIC50 [1]: < 4.00
- pEC50 [2]: < 4.00

SMILES: COc1ccc(CC2Cc3ccccc3C2N)c(OC)c1 (stereo not drawn)
- pIC50 [1]: < 4.00
- pEC50 [2]: < 4.00

SMILES: N=C(N)NCCN1C2CCC1CC(OC1c3ccccc3CCc3ccccc31)C2 (stereo not drawn)
- Activity (Human betaherpesvirus 5 [3]): 0%
- Activity (Human betaherpesvirus 5 [4]): 34%

SMILES: CSc1ccc2c(c1)C(N1CCN(C)CC1)Cc1ccccc1S2 (stereo not drawn) [METITEPINE]
- pIC50 [1]: 6.39
- pEC50 [2]: 5.12

SMILES: CCN1CCC[C@H]1CNC(=O)c1c(OC)ccc(I)c1O [IOLOPRIDE]
- pIC50 [1]: 6.52

SMILES: COc1ccc(CC2Cc3ccccc3C2N)cc1 (stereo not drawn)
- pIC50 [1]: < 4.00
- pEC50 [2]: < 4.00

SMILES: CC(Cc1cccc(C(F)(F)F)c1)NCC=C(c1ccc(F)cc1)c1ccc(F)cc1 (stereo not drawn)
- Activity (Human betaherpesvirus 5 [3]): 38%
- Activity (Human betaherpesvirus 5 [4]): 39%

SMILES: CCc1ccccc1C1(OCCN(C)Cc2cccc(C)c2)CCCCC1C (stereo not drawn)
- Activity (Human betaherpesvirus 5 [3]): 10%
- pIC50 [1]: 4.89

SMILES: NC1c2ccccc2CC1Cc1ccccc1 (stereo not drawn)
- pIC50 [1]: 4.09
- pEC50 [2]: < 4.00

SMILES: CCN1C2CCC1CC(OC1c3ccccc3CCc3ccccc31)C2 (stereo not drawn)
- Activity (Human betaherpesvirus 5 [3]): 0%
- Activity (Human betaherpesvirus 5 [4]): 7%

SMILES: CCN1CCN(C2=Nc3cc(Cl)ccc3Nc3ccccc32)CC1
- Activity (Human betaherpesvirus 5 [3]): 16%
- pIC50 [1]: 5.42

SMILES: CCN1CCN(C2=Nc3cc(Cl)ccc3Oc3ccccc32)CC1
- Activity (Human betaherpesvirus 5 [3]): 0%
- Activity (Human betaherpesvirus 5 [4]): 38%

SMILES: N#CC(CCCN1CCC(O)(c2ccc(Cl)cc2)CC1)(c1ccccc1)c1ccccc1 [BERLEX COMPOUND]
- pIC50 [1]: 5.31
- pEC50 [2]: 5.20

SMILES: CN1CCN(CCCN2Cc3ccccc3CCc3ccccc32)CC1
- Activity (Human betaherpesvirus 5 [3]): 3%
- pIC50 [1]: 5.31

SMILES: c1ccc(CN2C3CCC2CC(OC2c4ccccc4CCc4ccccc42)C3)cc1 (stereo not drawn)
- pIC50 [1]: 4.98
- pEC50 [2]: 5.06

SMILES: CN1CCN(C2=Nc3ccccc3Sc3ccc(Cl)cc32)CC1
- Activity (Human betaherpesvirus 5 [3]): 0%
- Activity (Human betaherpesvirus 5 [4]): 28%

SMILES: NC1c2ccccc2CCC1Cc1ccc(Cl)cc1Cl (stereo not drawn)
- pIC50 [1]: 5.07
- pEC50 [2]: 4.90

SMILES: OC1(c2ccc(Cl)cc2)CCN(CCCN2Cc3ccccc3CCc3ccccc32)CC1
- pIC50 [1]: 6.15
- pEC50 [2]: 5.33

SMILES: COc1ccccc1CC1Cc2ccccc2C1N (stereo not drawn)
- pIC50 [1]: 4.43
- pEC50 [2]: 4.37

SMILES: CN1CCN(/C(=C/c2cccc(Cl)c2)c2ccccc2)CC1
- Activity (Human betaherpesvirus 5 [3]): 20%
- Activity (Human betaherpesvirus 5 [4]): 13%

SMILES: CN1CCN(CCC(=O)N2Cc3ccccc3CCc3ccccc32)CC1
- Activity (Human betaherpesvirus 5 [3]): 0%
- pIC50 [1]: < 4.00

SMILES: N/C(CCN1C2CCC1CC(OC1c3ccccc3CCc3ccccc31)C2)=N\O (stereo not drawn)
- Activity (Human betaherpesvirus 5 [3]): 0%
- Activity (Human betaherpesvirus 5 [4]): 0%

SMILES: CN1CCN(C2=Nc3cc(Cl)ccc3Oc3ccccc32)CC1
- Activity (Human betaherpesvirus 5 [3]): 22%
- Activity (Human betaherpesvirus 5 [4]): 19%

SMILES: Clc1ccc(CC2Cc3ccccc3C2N2CCN(c3ccccc3)CC2)c(Cl)c1 (stereo not drawn)
- pIC50 [1]: < 4.00
- pEC50 [2]: < 4.00

SMILES: CC(Cc1ccc(Cl)cc1)NCCC1=C2C=CC=CC2Sc2ccccc21 (stereo not drawn)
- Activity (Human betaherpesvirus 5 [3]): 21%
- pIC50 [1]: 5.59

SMILES: CC(Cc1ccccc1)NCC=C1c2ccccc2-c2ccccc21 (stereo not drawn)
- Activity (Human betaherpesvirus 5 [3]): 42%
- pIC50 [1]: 5.15

SMILES: CCCCN1CCN(C2=Nc3cc(Cl)ccc3Nc3ccccc32)CC1
- Activity (Human betaherpesvirus 5 [3]): 19%
- pIC50 [1]: 5.33

SMILES: NC1c2ccccc2CCCC1Cc1ccc(Cl)cc1Cl (stereo not drawn)
- Activity (Human betaherpesvirus 5 [3]): 26%
- pIC50 [1]: 4.93

SMILES: NC(CCc1ccccc1)c1ccc(Cl)c(Cl)c1 (stereo not drawn)
- Activity (Human betaherpesvirus 5 [3]): 34%
- Activity (Human betaherpesvirus 5 [4]): 5%

SMILES: NCC(OC(c1ccccc1)c1ccc(Cl)cc1Cl)c1ccccc1 (stereo not drawn)
- pIC50 [1]: 5.04
- pEC50 [2]: 4.99

SMILES: OC1(c2ccc(Cl)cc2)CCN(CCCN(Cc2ccccc2)c2ccc(Cl)cc2)CC1
- pIC50 [1]: 5.74
- pEC50 [2]: 5.30

SMILES: COc1ccc(CC2Cc3ccccc3C2N)cc1C (stereo not drawn)
- pIC50 [1]: 4.22
- pEC50 [2]: 4.79

SMILES: CC(C)N1C2CCC1CC(OC1c3ccccc3C=Cc3ccccc31)C2 (stereo not drawn)
- Activity (Human betaherpesvirus 5 [3]): 3%
- Activity (Human betaherpesvirus 5 [4]): 13%

SMILES: CC(Cc1cccc(C(F)(F)F)c1)NCCc1c2ccccc2nc2ccccc12 (stereo not drawn)
- Activity (Human betaherpesvirus 5 [3]): 34%
- pIC50 [1]: 5.26

SMILES: Clc1ccc(CC2Cc3ccccc3C2NCc2ccccc2)c(Cl)c1 (stereo not drawn)
- pIC50 [1]: < 4.00
- pEC50 [2]: < 4.00

SMILES: OC1(c2ccc(Cl)cc2)CCN(CCCN(Cc2ccccc2)c2ccccc2)CC1
- pIC50 [1]: 5.39
- pEC50 [2]: 5.52

SMILES: C1=Cc2ccccc2C(OC2CC3CCC(C2)N3C2CCCCC2)c2ccccc21 (stereo not drawn)
- pIC50 [1]: 5.08
- pEC50 [2]: 5.24

SMILES: CC(C)(C)c1ccc(C(OC(CN)c2ccccc2)c2ccccc2)cc1 (stereo not drawn)
- pIC50 [1]: 5.09
- pEC50 [2]: 5.08

SMILES: OC1(c2ccc(Cl)cc2)CCCN(CCCN2Cc3ccccc3CCc3ccccc32)C1 (stereo not drawn)
- pIC50 [1]: 6.05
- pEC50 [2]: 5.41

SMILES: NCC1(c2ccc(Cl)cc2)CCN(CCCN2Cc3ccccc3CCc3ccccc32)CC1
- pIC50 [1]: 5.80
- pEC50 [2]: 5.12

SMILES: CN1CCN(C2Cc3ccccc3Sc3ccc(Cl)cc32)CC1 (stereo not drawn) [CLOROTEPINE]
- pIC50 [1]: 5.31
- pEC50 [2]: 4.92

SMILES: NC(CCc1ccc(Cl)c(Cl)c1)c1ccc(Cl)c(Cl)c1 (stereo not drawn)
- pIC50 [1]: 5.12
- pEC50 [2]: 4.93

SMILES: CCCN1C2CCC1CC(OC1c3ccccc3C=Cc3ccccc31)C2 (stereo not drawn)
- Activity (Human betaherpesvirus 5 [3]): 0%
- Activity (Human betaherpesvirus 5 [4]): 18%

SMILES: OC1(c2ccc(Cl)cc2)CCN(CCCN(Cc2ccc(Cl)cc2)c2ccccc2)CC1
- pIC50 [1]: 5.24
- pEC50 [2]: 5.26

SMILES: OC1(c2ccc(Cl)cc2)CCN(CCCC(c2ccc(F)cc2)c2ccc(F)cc2)CC1
- pIC50 [1]: 5.52
- pEC50 [2]: 5.28

SMILES: Clc1cccc(/C=C(\c2ccccc2)N2CCN(CCCCc3ccccc3)CC2)c1
- Activity (Human betaherpesvirus 5 [3]): 18%
- Activity (Human betaherpesvirus 5 [4]): 47%

SMILES: c1ccc(CCN2C3CCC2CC(OC2c4ccccc4CCc4ccccc42)C3)cc1 (stereo not drawn)
- pIC50 [1]: 4.92
- pEC50 [2]: 5.37

SMILES: OC1(c2ccc(Cl)cc2)CCN(CCOC(c2ccccc2)c2ccc(F)cc2)CC1 (stereo not drawn)
- pIC50 [1]: 5.64
- pEC50 [2]: 5.34

SMILES: CN1[C@@H]2CC[C@H]1C[C@@H](OC1c3ccccc3CCc3ccccc31)C2
- Activity (Human betaherpesvirus 5 [3]): 0%
- Activity (Human betaherpesvirus 5 [4]): 15%

SMILES: CCCCCCCCN1C2CCC1CC(OC1c3ccccc3CCc3ccccc31)C2 (stereo not drawn)
- pIC50 [1]: 5.25
- pEC50 [2]: 5.31

SMILES: O=C(CCN1CCN(CCO)CC1)N1Cc2ccccc2CCc2ccccc21
- Activity (Human betaherpesvirus 5 [3]): 0%
- pIC50 [1]: < 4.00

SMILES: CN1CCN(C2c3ccccc3CC2Cc2ccc(Cl)cc2Cl)CC1 (stereo not drawn)
- pIC50 [1]: 5.09
- pEC50 [2]: 4.92

SMILES: OC1(c2ccc(Cl)cc2)CCN(C2c3ccccc3CC2Cc2ccc(Cl)cc2Cl)CC1 (stereo not drawn)
- pIC50 [1]: 4.96
- pEC50 [2]: 5.22

SMILES: CN1CCN(C2=Nc3cc(Cl)ccc3Sc3ccccc32)CC1
- Activity (Human betaherpesvirus 5 [3]): 0%
- Activity (Human betaherpesvirus 5 [4]): 47%

SMILES: CC(Cc1ccccc1)NCCC1c2ccccc2-c2ccccc21 (stereo not drawn)
- pIC50 [1]: 5.28
- pEC50 [2]: 4.96

SMILES: Clc1ccc(CC2Cc3ccccc3C2N2CCCCC2)c(Cl)c1 (stereo not drawn)
- pIC50 [1]: 4.87
- pEC50 [2]: 5.59

SMILES: Clc1ccc(C2=CCN(C3c4ccccc4CC3Cc3ccc(Cl)cc3Cl)CC2)cc1 (stereo not drawn)
- pIC50 [1]: < 4.00
- pEC50 [2]: < 4.00

SMILES: Cc1ccc(CC2Cc3ccccc3C2N)c(C)c1 (stereo not drawn)
- pIC50 [1]: 4.75
- pEC50 [2]: 4.86

SMILES: CN1CCN(C2=Nc3cc(Cl)ccc3Nc3ccccc32)CC1
- Activity (Human betaherpesvirus 5 [3]): 11%
- Activity (Human betaherpesvirus 5 [4]): 47%

SMILES: CC(Cc1ccccc1)NCC=C1c2ccccc2CCc2ccccc21 (stereo not drawn)
- Activity (Human betaherpesvirus 5 [3]): 39%
- pIC50 [1]: 5.38

SMILES: C=C[C@H]1CN2CC[C@@H]1C[C@H]2C(OC(=O)c1ccc(C)cc1)c1ccnc2ccccc12 (stereo partly drawn)
- pIC50 [1]: 6.52

SMILES: CC(Cc1ccccc1)NCCC1c2ccccc2CCc2ccccc21 (stereo not drawn)
- pIC50 [1]: 5.43
- pEC50 [2]: 5.28
